The results in this text go back to ChEMBL document CHEMBL1135530, “Selective alpha4beta7 integrin antagonists and their potential as antiinflammatory agents” (J Med Chem, 2002).

One assay concerns the target Integrin alpha-4/beta-1 (Homo sapiens, UniProt P05556+P13612). Kind of assay: Inhibitory concentration affording 50% inhibition of alpha4-beta1 integrin binding to VCAM-1, using ELISA assay. It is filed as protein-complex assay. In a few lines:
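α4β1 extracted from Ramos cell membranes (lectin chromatography, gel filtration in 1% octylglucoside), with 1 mM MnCl2 throughout. Wells coated with 4 µg/mL recombinant soluble human VCAM-1 (5 N-terminal Ig domains, from CHO cells) and blocked with 1% BSA. Inhibitor and receptor 2 h at 37 °C in Tris pH 7.4. Bound receptor detected with anti-β1 mAb 2D4.6, then HRP anti-mouse and TMB at 450 nm. IC50 at half-maximal absorbance.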

A further assay concerns the target T1, Integrin alpha-4/beta-7 (Homo sapiens, UniProt P13612+P26010).
T1 sequence (P13612 whole entry): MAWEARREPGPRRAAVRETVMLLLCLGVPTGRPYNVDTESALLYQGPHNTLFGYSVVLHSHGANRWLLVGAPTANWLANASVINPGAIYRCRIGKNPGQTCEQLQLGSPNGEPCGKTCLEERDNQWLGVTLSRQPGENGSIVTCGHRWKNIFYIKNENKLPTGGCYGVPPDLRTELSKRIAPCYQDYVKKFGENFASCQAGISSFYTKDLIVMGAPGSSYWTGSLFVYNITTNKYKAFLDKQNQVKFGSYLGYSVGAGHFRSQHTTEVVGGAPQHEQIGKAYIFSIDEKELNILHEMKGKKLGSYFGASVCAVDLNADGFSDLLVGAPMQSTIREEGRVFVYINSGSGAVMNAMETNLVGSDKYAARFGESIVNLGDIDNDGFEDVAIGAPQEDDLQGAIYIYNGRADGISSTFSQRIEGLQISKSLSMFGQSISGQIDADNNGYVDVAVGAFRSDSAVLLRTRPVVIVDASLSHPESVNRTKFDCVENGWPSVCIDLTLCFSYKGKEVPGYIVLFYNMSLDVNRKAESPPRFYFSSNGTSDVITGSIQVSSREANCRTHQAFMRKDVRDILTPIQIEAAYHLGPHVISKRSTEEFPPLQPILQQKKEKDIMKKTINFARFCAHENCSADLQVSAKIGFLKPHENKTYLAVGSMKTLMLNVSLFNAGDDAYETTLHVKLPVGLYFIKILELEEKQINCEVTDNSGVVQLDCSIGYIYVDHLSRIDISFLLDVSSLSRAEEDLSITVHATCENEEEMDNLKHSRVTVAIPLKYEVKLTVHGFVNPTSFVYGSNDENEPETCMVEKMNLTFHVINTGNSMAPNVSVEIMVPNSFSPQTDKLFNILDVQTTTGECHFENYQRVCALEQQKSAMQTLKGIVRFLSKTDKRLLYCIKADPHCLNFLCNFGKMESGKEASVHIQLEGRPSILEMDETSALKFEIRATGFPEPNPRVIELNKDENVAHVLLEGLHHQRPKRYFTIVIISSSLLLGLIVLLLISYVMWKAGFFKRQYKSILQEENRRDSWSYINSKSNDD
T1 sequence (P26010 whole entry): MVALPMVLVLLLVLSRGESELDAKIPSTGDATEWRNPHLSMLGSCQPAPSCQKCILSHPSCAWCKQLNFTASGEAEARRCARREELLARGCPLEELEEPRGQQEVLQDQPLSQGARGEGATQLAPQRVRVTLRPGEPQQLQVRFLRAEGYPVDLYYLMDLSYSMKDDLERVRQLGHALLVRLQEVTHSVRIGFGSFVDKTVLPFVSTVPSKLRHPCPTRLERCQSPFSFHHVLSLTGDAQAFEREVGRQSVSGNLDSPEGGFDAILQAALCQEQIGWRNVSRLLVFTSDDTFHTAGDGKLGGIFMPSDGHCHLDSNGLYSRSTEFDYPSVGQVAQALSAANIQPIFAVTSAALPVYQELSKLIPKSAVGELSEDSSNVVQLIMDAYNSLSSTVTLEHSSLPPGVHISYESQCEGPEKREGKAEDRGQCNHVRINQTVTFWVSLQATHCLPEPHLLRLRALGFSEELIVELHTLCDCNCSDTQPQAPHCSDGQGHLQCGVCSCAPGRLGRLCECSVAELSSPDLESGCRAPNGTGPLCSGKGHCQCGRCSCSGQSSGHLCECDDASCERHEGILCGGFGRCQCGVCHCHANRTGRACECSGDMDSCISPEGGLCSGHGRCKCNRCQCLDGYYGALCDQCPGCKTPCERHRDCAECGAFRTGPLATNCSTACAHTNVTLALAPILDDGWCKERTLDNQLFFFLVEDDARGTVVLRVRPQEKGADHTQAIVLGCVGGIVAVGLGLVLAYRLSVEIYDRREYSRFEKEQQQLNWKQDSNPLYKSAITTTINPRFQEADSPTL
Kind of assay: Ability to block the alpha4-beta7 integrin-MAdCAM-1 binding interaction using a protein ELISA format. It is filed as protein-complex assay. An outline of the steps: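 Plates coated overnight at 4 °C with anti-human α4 antibody 9F10 (2 µg/mL), blocked in Tris pH 7.5 buffer with 1 mM MnCl2, Tween-20 and 0.5% BSA, then loaded with α4β7 purified from transfected JY cells (2 µg/mL). Compounds (1 nM–200 µM final, triplicate) plus MAdCAM-1-Ig-HRP (1 µg/mL), 2 h room temperature. TMB read at 450 nm; IC50 at half-maximal absorbance.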

Peptide text beside a SMILES is read from it. Where only a bound is given, the exact number is not on record here.

Chain of Integrin alpha-4/beta-1 (P05556 whole entry, one chain of several, the tested form may be a part): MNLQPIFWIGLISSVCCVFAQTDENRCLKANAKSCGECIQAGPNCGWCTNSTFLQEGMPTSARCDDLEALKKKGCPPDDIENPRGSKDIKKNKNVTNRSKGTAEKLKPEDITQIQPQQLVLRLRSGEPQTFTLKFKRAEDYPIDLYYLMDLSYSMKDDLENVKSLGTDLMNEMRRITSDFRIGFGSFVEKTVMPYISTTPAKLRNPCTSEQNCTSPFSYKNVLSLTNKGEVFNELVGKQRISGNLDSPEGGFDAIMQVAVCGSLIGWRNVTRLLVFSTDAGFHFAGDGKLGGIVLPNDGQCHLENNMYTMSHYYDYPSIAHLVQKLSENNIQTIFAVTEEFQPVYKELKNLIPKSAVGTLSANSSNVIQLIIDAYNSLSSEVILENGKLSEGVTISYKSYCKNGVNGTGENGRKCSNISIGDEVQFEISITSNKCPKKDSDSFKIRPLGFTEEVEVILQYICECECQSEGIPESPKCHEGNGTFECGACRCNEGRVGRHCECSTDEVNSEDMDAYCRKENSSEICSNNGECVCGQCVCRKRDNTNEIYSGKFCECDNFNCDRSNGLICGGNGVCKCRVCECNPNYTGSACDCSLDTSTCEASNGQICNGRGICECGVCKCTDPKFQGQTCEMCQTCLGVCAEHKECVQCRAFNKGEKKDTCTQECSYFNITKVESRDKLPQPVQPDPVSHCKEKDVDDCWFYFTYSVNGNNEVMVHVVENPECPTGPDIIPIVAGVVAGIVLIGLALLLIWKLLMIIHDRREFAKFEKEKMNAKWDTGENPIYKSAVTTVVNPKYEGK

Regarding `CC(C)C[C@@H]1NC(=O)[C@H]([C@@H](C)O)NC(=O)[C@H](CC(N)=O)NC(=O)[C@H](CO)NC(=O)[C@H](CCCNC(=N)N)NC(=O)[C@@H](N)CSSC[C@@H](C(N)=O)NC1=O`, the IC50 was 88 µM on Integrin alpha-4/beta-1 and 175 µM on Integrin alpha-4/beta-7.

`CC(C)C[C@@H]1NC(=O)[C@H]([C@@H](C)O)NC(=O)[C@H](CCC(=O)O)NC(=O)[C@H](CO)NC(=O)[C@H](CCCN=C(N)N)NC(=O)[C@@H](N)CSSC[C@@H](C(N)=O)NC1=O`: the IC50 at Integrin alpha-4/beta-1 is 3 µM; at Integrin alpha-4/beta-7 it was 30 µM.

For `CSCC[C@H](NC(=O)[C@H](CC(C)C)NC(=O)[C@H](Cc1c[nH]c2ccccc12)NC(=O)[C@H](CCCN=C(N)N)NC(=O)[C@H](CCC(=O)O)NC(=O)[C@H](Cc1c[nH]c2ccccc12)NC(C)=O)C(=O)N[C@@H](CC(=O)O)C(=O)N[C@H]1CSSC[C@@H](C(=O)NCC(=O)N[C@@H](CCC(=O)O)C(=O)N[C@@H](CO)C(=O)N[C@@H](Cc2c[nH]cn2)C(=O)N[C@@H](CCC(N)=O)C(=O)N[C@@H](CCC(=O)O)C(N)=O)NC(=O)[C@H](CC(C)C)NC(=O)[C@H]([C@@H](C)O)NC(=O)[C@H](CC(=O)O)NC(=O)[C@H](CO)NC(=O)[C@H](CCCN=C(N)N)NC1=O` (HELM PEPTIDE1{[ac].W.E.R.W.L.M.D.C.R.S.D.T.L.C.G.E.S.H.Q.E.[am]}$PEPTIDE1,PEPTIDE1,9:R3-15:R3$$$V2.0), the IC50 on Integrin alpha-4/beta-1 came out at 12.1 µM; at Integrin alpha-4/beta-7, 1.3 µM.

With `CC(C)C[C@@H]1NC(=O)[C@H]([C@@H](C)O)NC(=O)[C@H](CC(=O)O)NC(=O)[C@H]([C@@H](C)O)NC(=O)[C@H](CCCN=C(N)N)NC(=O)[C@@H](N)CSSC[C@@H](C(N)=O)NC1=O`, the IC50 came to 7.4 µM at Integrin alpha-4/beta-1 and 2.1 µM at Integrin alpha-4/beta-7.

`CC(C)C[C@@H]1NC(=O)[C@H]([C@@H](C)O)NC(=O)[C@H](CC(=O)O)NC(=O)[C@H](CO)NC(=O)[C@H](CCCNC(=N)N)NC(=O)[C@@H](N)CSSC[C@@H](C(=O)NCC(N)=O)NC1=O` (HELM PEPTIDE1{C.R.S.D.T.L.C.G.[am]}$PEPTIDE1,PEPTIDE1,1:R3-7:R3$$$V2.0): the IC50 at Integrin alpha-4/beta-1 was determined as 3.8 µM; at Integrin alpha-4/beta-7 it was 0.11 µM.

As for `CC(C)C[C@@H]1NC(=O)[C@H](C(C)C)NC(=O)[C@H](CC(=O)O)NC(=O)[C@H](CO)NC(=O)[C@H](CCCN=C(N)N)NC(=O)[C@@H](N)CSSC[C@@H](C(N)=O)NC1=O`, the concentration for half-maximal inhibition (IC50) on Integrin alpha-4/beta-1 was 13 µM; on Integrin alpha-4/beta-7, 0.84 µM.

Turning to `CSCC[C@@H]1NC(=O)[C@H](CCCN=C(N)N)NC(=O)[C@@H](N)CSSC[C@@H](C(N)=O)NC(=O)[C@H](CC(C)C)NC(=O)[C@H]([C@@H](C)O)NC(=O)[C@H](CC(=O)O)NC1=O`, the half-maximal inhibitory concentration (IC50) on Integrin alpha-4/beta-1 is 3.2 µM; on Integrin alpha-4/beta-7, 2.2 µM.

Regarding `CC(C)C[C@@H]1NC(=O)[C@H]([C@@H](C)O)NC(=O)[C@H](CC(=O)O)NC(=O)[C@H](CO)NC(=O)[C@H](Cc2cnc[nH]2)NC(=O)[C@@H](N)CSSC[C@@H](C(N)=O)NC1=O`, the IC50 on Integrin alpha-4/beta-1 is 1.1 µM; at Integrin alpha-4/beta-7, 0.39 µM.

Consider `CC(C)C[C@H]1NC(=O)[C@H]([C@H](C)O)NC(=O)[C@H](CC(=O)O)NC(=O)[C@H](CO)NC(=O)[C@@H](CCCN=C(N)N)NC(=O)[C@H](N)CSSC[C@H](C(N)=O)NC1=O`, for which the IC50 on Integrin alpha-4/beta-1 and at Integrin alpha-4/beta-7 was over 100 µM throughout.

For the compound `CC(C)C[C@@H]1NC(=O)[C@H](C)NC(=O)[C@H](CC(=O)O)NC(=O)[C@H](CO)NC(=O)[C@H](CCCN=C(N)N)NC(=O)[C@@H](N)CSSC[C@@H](C(N)=O)NC1=O` (HELM PEPTIDE1{C.R.S.D.A.L.C.[am]}$PEPTIDE1,PEPTIDE1,1:R3-7:R3$$$V2.0), the IC50 at Integrin alpha-4/beta-1 turned out to be 60 µM; on Integrin alpha-4/beta-7 it was 10 µM.

As to `CC(C)C[C@@H]1NC(=O)[C@H](CO)NC(=O)[C@H](CC(=O)O)NC(=O)[C@H](CO)NC(=O)[C@H](CCCNC(=N)N)NC(=O)[C@@H](N)CSSC[C@@H](C(N)=O)NC1=O`, the IC50 worked out at 14 µM at Integrin alpha-4/beta-1 and 0.29 µM at Integrin alpha-4/beta-7.

`CC(C)C[C@@H]1NC(=O)[C@H]([C@@H](C)O)NC(=O)[C@H](C)NC(=O)[C@H](CO)NC(=O)[C@H](CCCN=C(N)N)NC(=O)[C@@H](N)CSSC[C@@H](C(N)=O)NC1=O` (HELM PEPTIDE1{C.R.S.A.T.L.C.[am]}$PEPTIDE1,PEPTIDE1,1:R3-7:R3$$$V2.0): the IC50 at Integrin alpha-4/beta-1 and on Integrin alpha-4/beta-7 was over 100 µM throughout.

As for `C[C@@H]1NC(=O)[C@H]([C@@H](C)O)NC(=O)[C@H](CC(=O)O)NC(=O)[C@H](CO)NC(=O)[C@H](CCCN=C(N)N)NC(=O)[C@@H](N)CSSC[C@@H](C(N)=O)NC1=O` (HELM PEPTIDE1{C.R.S.D.T.A.C.[am]}$PEPTIDE1,PEPTIDE1,1:R3-7:R3$$$V2.0), the IC50 on Integrin alpha-4/beta-1 amounted to 40 µM; at Integrin alpha-4/beta-7, 23 µM.

For the compound `CC(C)C[C@@H]1NC(=O)[C@H]([C@@H](C)O)NC(=O)[C@H](CC(=O)O)NC(=O)[C@H](CO)NC(=O)[C@H](CCCN=C(N)N)NC(=O)[C@@H](NC(=O)[C@@H](N)CC(=O)O)CSSC[C@@H](C(=O)NCC(=O)N[C@@H](CCC(=O)O)C(N)=O)NC1=O` (HELM PEPTIDE1{D.C.R.S.D.T.L.C.G.E.[am]}$PEPTIDE1,PEPTIDE1,2:R3-8:R3$$$V2.0), the IC50 came out at 8.3 µM at Integrin alpha-4/beta-1 and 0.26 µM at Integrin alpha-4/beta-7.

Turning to `CC(C)C[C@@H]1NC(=O)[C@H]([C@@H](C)O)NC(=O)[C@H](CC(N)=O)NC(=O)[C@H](CO)NC(=O)[C@H](CCCNC(=N)N)NC(=O)[C@@H](N)CSSC[C@@H](C(=O)O)NC1=O`, the IC50 is 2.2 µM at Integrin alpha-4/beta-1 and 40 µM on Integrin alpha-4/beta-7.

Regarding `CC(C)C[C@@H]1NC(=O)[C@H]([C@@H](C)O)NC(=O)[C@H](CCC(N)=O)NC(=O)[C@H](CO)NC(=O)[C@H](CCCNC(=N)N)NC(=O)[C@@H](N)CSSC[C@@H](C(N)=O)NC1=O` (HELM PEPTIDE1{C.R.S.Q.T.L.C.[am]}$PEPTIDE1,PEPTIDE1,1:R3-7:R3$$$V2.0), the IC50 on Integrin alpha-4/beta-1 and on Integrin alpha-4/beta-7 was over 100 µM in each case.

For the compound `CSCC[C@H](N)C(=O)N[C@@H](CC(=O)O)C(=O)N[C@H]1CSSC[C@@H](C(N)=O)NC(=O)[C@H](CC(C)C)NC(=O)[C@H]([C@@H](C)O)NC(=O)[C@H](CC(=O)O)NC(=O)[C@H](CO)NC(=O)[C@H](CCCN=C(N)N)NC1=O` (HELM PEPTIDE1{M.D.C.R.S.D.T.L.C.[am]}$PEPTIDE1,PEPTIDE1,3:R3-9:R3$$$V2.0), the figures for the IC50 on Integrin alpha-4/beta-1 and on Integrin alpha-4/beta-7 were 11.8 µM and 0.64 µM, respectively.

Turning to `CC(C)C[C@@H]1NC(=O)[C@H]([C@@H](C)O)NC(=O)[C@H](CC(=O)O)NC(=O)[C@H](CO)NC(=O)[C@H](CCCNC(=N)N)NC(=O)[C@@H](N)CSSC[C@@H](C(N)=O)NC1=O`, the figures for the IC50 on Integrin alpha-4/beta-1 and on Integrin alpha-4/beta-7 were 4.2 µM and 0.12 µM, respectively.

In the case of `CC[C@H](C)[C@@H]1NC(=O)[C@H]([C@@H](C)O)NC(=O)[C@H](CC(=O)O)NC(=O)[C@H](CO)NC(=O)[C@H](CCCNC(=N)N)NC(=O)[C@@H](N)CSSC[C@@H](C(N)=O)NC1=O`, the IC50 on Integrin alpha-4/beta-1 was 25 µM; at Integrin alpha-4/beta-7 it was 1.8 µM.
